b-catenin transl – modulators of beta-catenin nuclear translocation | hit rate 0.3% among 190,000 | nuclear translocation activity, % at 5 µM | HeLa beta-catenin nuclear translocation, immunofluorescence imaging;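 active = nuclear translocation activity above 50% at 5 µM, with a well cell count of 50 or more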;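 also: per-cell ratio of nuclear to cytoplasmic median beta-catenin stain intensity; plate controls were DMSO negative control for no effect and GSK-3 inhibitor IX positive control for full effect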
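Signal – beta-catenin immunofluorescence imaging with DAPI · Test system – human HeLa cell line · Dosing – 5 µM primary single dose, 0.1% DMSO, 0.02–20 µM confirmation series · Measure – % activation, nuclear-to-cytoplasmic median beta-catenin signal ratio per cell · Incubation – 24 h compound exposure at 37°C, 5% CO2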
IEC-6 tox – IEC-6 cytotoxicity, counter-screen for KLF5 inhibitors; luminescence viability; inhibition, % at 5 µM; hit rate 0.78% among 290,000; AID 1825;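 also: 0% = plate median of test compound wells and 100% = cytotoxic reference compound wells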
BaF3 parental – reduces parental Ba/F3 cell viability, JAK2V617F counter-screen. inhibition, % at 5.6 µM. hit rate 1.1% among 220,000. CellTiter-Glo ATP luminescence;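 active = inhibition above a per-campaign cutoff, the mean inhibition of all tested compounds plus 3 SD, cut at about 27% in these data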;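 also: 0% = DMSO wells and 100% = JAK Inhibitor I control wells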
MT stabilizer – stabilizes microtubules in HeLa cells; HeLa tubulin immunostaining HCS, 24 h; share of cells brighter than vehicle mean+2SD; % tubulin-high responders, % at 10 µM; hit rate 0.83% among 200,000; AID 2205;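 active = plate Z-score above 3 for both tubulin-high and condensed-nucleus cell shares, with cell loss under 80%, at 10 µM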;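 also: anti alpha tubulin signal scored within the nucleus-defined area of each cell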
APP transl inh – APP translation inhibition; hit rate 0.82% among 190,000; SH-SY5Y APP 5'UTR-luciferase reporter, luminescence; inhibition, % at 2 µM; AID 1285;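 active = inhibition above a set limit, derived from the sample mean plus 3 SD, cut at about 45% in these data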
Ba/F3 V617F tox – lowers viability of Ba/F3 cells expressing EpoR and JAK2V617F; ATP luminescence; AID 1446; hit rate 1.1% among 220,000; inhibition, % at 5.6 µM;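 active = inhibition above the campaign mean plus 3 SD over all tested compounds, cut at about 24% in these data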;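 also: cytokine-independent growth of Ba/F3 cells driven by EpoR plus mutant JAK2; 0% = DMSO-treated cells and 100% = JAK inhibitor I control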
IEC-6 tox confirm – IEC-6 cytotoxicity, confirmation assay | shares compounds with IEC-6 tox | IEC-6 rat intestinal epithelial viability, luminescence | inhibition, % at 5 µM | hit rate 63% among 1,900 | AID 1907;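 also: 0% = vehicle and 100% = reference cytotoxic drug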
Starred values were filed as active, the others as inactive; x = no result given. Hits are enriched below; roughly 2.2% of the tested compounds scored in any of these assays. Rule as the data show it, unless noted: active = inhibition above about 22%; inactive = the rest.

SMILES | b-catenin transl | IEC-6 tox | BaF3 parental | MT stabilizer | APP transl inh | Ba/F3 V617F tox | IEC-6 tox confirm
CCOc1ccc(N(CC(=O)Nc2ccccc2OC)S(=O)(=O)c2ccccc2)cc1 | x | 78* | x | x | x | x | 53*
O=C(Nc1ccncc1)C1CCCN(S(=O)(=O)c2cccc3cccnc23)C1 (centres undefined) | 88* | 56* | 70* | 22* | 76* | 85* | 46*
O=C(NCc1ccccc1)c1nc(S(=O)(=O)Cc2ccccc2)ncc1Cl | x | 52* | x | x | x | x | 24*
O=C1CC(c2cccc(Cl)c2)c2cc3c(cc2N1)CCC3 (centres undefined) | 0 | 28* | 27* | 32* | 34 | 9 | 29*
CCOC(=O)N1CCN(C(=O)c2ccccc2-c2ccccc2)CC1 | 50 | 40* | 47* | 32* | 39 | 53* | 35*
CCOc1cc(C2NC(=O)NC2=O)ccc1O (centres undefined) | x | 2 | x | x | x | x | x
COC(=O)c1sc(N)c(C(=O)OC)c1COC(=O)c1c(C)noc1C | 24 | 66* | 73* | 56* | 43 | 71* | 42*
CCC1CCCCN1CCCNC(=O)C1CCN(Cc2nc(-c3ccc(Cl)cc3)oc2C)CC1 (centres undefined) | x | 47* | x | x | x | x | 70*
CCOC(=O)N1CCN(c2c(NCc3ccccc3OC)c(=O)c2=O)CC1 | x | 4 | -2 | 5 | -6 | -2 | x
Cc1ccc(NC(=O)C2CCN(S(=O)(=O)c3ccc(N4CCCC4=O)cc3)CC2)cc1Cl | x | 27* | x | x | x | x | 13
CC(=O)c1c(-c2ccccc2)c2cc(Cl)ccc2n(C)c1=O | x | 22* | x | x | x | x | 7
Cc1cc(SCC(=O)N/N=C/c2ccccc2C(=O)O)c(C)cc1Br | x | -8 | x | x | x | x | x
Cc1cccc(NC(=O)c2ccc(N3C(=O)C4C5C=CC(C6CC56)C4C3=O)cc2)c1 (centres undefined) | x | 23* | x | x | x | x | 12
Cc1ccc(C(C)(O)CS(=O)(=O)Cc2ccccc2)cc1 (centres undefined) | x | 2 | x | x | x | x | x
CCN(c1ccccc1C(=O)O)S(=O)(=O)c1cccc2nsnc12 | x | -5 | x | x | x | x | x
c1cnc2c(c1)ccc1cccnc12 | 2 | 70* | 4 | 5 | 32 | 7 | 80*
COc1ccccc1N1CCN(C(=O)c2ccc3[nH]c(C)c(C)c3c2)CC1 | x | 73* | x | x | x | x | 57*
COc1ccc2c(c1)sc(N)[n+]2Cc1cc(C)cc2cccnc12 | 114* | 80* | 79* | 15* | 95* | 82* | 63*
CSCC[C@H](NC(=O)N1CCn2c1nc1ccccc12)C(=O)NCC1CCCO1 (some centres undefined) | x | -5 | x | x | x | x | x
Cc1nnc(N/N=C/c2cc(C)n(-c3ccc(F)cc3)c2C)n1N | -1 | 99* | 5 | 3 | 2 | 2 | -4
COc1cc(CNCCCN2CCOCC2)cc(Br)c1OCc1ccc(Cl)cc1 | 22 | 53* | 73* | 4 | 10 | 30* | 46*
Cc1cc2nnc(SCC(=O)NCc3cccs3)n2c(N)n1 | -1 | -1 | 2 | 2 | 2 | 2 | x
Cc1cc(N2CCN(C(c3ccccc3)c3ccccc3)CC2)n2ncnc2n1 | -1 | -1 | -1 | 6 | 2 | -3 | x
Cc1c(NC(=O)c2ccc3c(c2)OCO3)cccc1-c1nc2ccccc2o1 | -3 | -5 | 0 | 3 | 10 | 0 | x
COc1ccc(C2=Nn3c(nnc3-c3ccccc3OC)SC2)cc1OC | 58* | 92* | 89* | 16* | 96* | 93* | 72*
SMILES | b-catenin transl | IEC-6 tox | BaF3 parental | MT stabilizer | APP transl inh | Ba/F3 V617F tox | IEC-6 tox confirm
CCOC(=O)Cn1c(S(=O)(=O)Cc2cccc(F)c2)nc(-c2ccccc2)c1-c1ccccc1 | 1 | 23* | 5 | 1 | 5 | 2 | 20
CC(=O)Nc1ccc(NC(=O)CS(=O)(=O)c2cn(CC(=O)N3CCCC3)c3ccccc23)cc1 | x | 4 | x | x | x | x | x
COc1ccc2c(c1)c1ncnc(N3CCN(Cc4ccc5c(c4)OCO5)CC3)c1n2C | -4 | 0 | 2 | 4 | -13 | 0 | x
CCc1nc2sc3c(c2c(=O)n1N)CCC3 | -4 | -1 | 5 | 3 | -6 | 1 | x
COc1ccc(CCNS(=O)(=O)c2ccc(N3CCCC3=O)cc2)cc1 | x | -2 | 3 | 3 | -5 | -3 | x
CCOc1ccc(CCNC(=O)Nc2cccc(OC)c2)cc1OCC | x | 1 | x | x | x | x | x
Cc1ccc(NC(=O)CCCn2nc(C)c3c(C)n(-c4ccccc4)nc3c2=O)c(Cl)c1 | x | 2 | x | x | x | x | x
O=[N+]([O-])c1cc(NCCO)c(N2CCCCCC2)c2nonc12 | x | 11 | x | x | x | x | x
COCCN1C(=O)C(=O)/C(=C(/O)c2ccc(S(=O)(=O)N3CCCCC3)cc2)C1c1ccc(O)c(OC)c1 (centres undefined) | x | -12 | x | x | x | x | x

Compound activity (PubChem BioAssay)
